The record followed here is the M2OR odorant receptor database.

Holding throughout (details): stereoisomer not certain
Assay [1] has as its system T1, O1440.
T1 sequence (whole entry): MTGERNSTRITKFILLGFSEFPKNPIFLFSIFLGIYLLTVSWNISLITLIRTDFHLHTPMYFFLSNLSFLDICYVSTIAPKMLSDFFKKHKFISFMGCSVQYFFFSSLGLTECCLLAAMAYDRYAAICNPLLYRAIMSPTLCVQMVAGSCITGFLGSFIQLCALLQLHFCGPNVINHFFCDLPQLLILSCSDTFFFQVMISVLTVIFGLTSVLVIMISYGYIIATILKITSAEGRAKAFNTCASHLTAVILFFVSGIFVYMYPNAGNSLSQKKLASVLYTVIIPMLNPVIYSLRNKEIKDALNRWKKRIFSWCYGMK
The method in brief:
(§1)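 Transient luciferase assays in mammalian cell lines were common, though methods varied by source. The values come from published papers and their supplementary material, with extra details from the original authors when needed. Responsive refers to a measured signal the original authors judged statistically different from baseline, and non-responsive (inactive) to the remainder.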

Assay [2] has as its system T2, O14A2 I133V.
T2 sequence (whole entry): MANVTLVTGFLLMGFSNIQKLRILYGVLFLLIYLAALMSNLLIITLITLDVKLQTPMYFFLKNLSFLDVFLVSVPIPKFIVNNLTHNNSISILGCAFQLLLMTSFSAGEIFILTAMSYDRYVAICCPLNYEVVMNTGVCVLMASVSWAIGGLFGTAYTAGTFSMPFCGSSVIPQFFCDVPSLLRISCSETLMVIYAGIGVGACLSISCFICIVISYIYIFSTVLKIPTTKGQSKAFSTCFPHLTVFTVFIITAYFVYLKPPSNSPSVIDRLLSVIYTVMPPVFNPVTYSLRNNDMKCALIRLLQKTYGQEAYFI
Summed up: as §1

The subject of assay [3] is T3, O14CZ.
T3 sequence (whole entry): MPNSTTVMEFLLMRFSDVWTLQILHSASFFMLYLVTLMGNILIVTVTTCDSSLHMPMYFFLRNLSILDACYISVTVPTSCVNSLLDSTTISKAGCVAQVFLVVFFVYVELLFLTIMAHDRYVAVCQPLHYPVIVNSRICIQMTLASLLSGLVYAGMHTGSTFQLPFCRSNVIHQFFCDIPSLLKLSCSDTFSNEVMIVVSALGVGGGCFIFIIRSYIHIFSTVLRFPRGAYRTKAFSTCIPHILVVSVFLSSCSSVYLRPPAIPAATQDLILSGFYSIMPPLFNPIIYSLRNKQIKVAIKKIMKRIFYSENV
The method in brief:
as §1

Assay [4] deals with T4, O14I1 V36A D50N Y216C.
T4 sequence (whole entry): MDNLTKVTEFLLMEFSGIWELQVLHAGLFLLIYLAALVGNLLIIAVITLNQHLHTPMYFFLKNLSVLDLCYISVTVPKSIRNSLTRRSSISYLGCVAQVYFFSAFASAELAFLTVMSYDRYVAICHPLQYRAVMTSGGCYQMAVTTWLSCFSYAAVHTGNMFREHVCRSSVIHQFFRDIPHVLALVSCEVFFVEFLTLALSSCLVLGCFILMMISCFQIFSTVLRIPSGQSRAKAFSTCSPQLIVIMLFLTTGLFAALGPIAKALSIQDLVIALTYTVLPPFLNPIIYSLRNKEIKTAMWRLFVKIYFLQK
The method in brief: as §1

The subject of assay [5] is T5, O14J1 N3Y.
T5 sequence (whole entry): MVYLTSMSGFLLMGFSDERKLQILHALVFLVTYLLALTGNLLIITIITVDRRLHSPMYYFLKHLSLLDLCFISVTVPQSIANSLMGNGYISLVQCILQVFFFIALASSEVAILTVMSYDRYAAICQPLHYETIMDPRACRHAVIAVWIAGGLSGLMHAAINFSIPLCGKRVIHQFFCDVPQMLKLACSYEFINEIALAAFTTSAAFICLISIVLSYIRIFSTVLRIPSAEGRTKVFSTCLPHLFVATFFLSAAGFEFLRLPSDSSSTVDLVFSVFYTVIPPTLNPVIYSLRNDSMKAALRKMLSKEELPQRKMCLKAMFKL
Summed up:
as §1

Assay [6] concerns T6, O14K1 D119Y.
T6 sequence (whole entry): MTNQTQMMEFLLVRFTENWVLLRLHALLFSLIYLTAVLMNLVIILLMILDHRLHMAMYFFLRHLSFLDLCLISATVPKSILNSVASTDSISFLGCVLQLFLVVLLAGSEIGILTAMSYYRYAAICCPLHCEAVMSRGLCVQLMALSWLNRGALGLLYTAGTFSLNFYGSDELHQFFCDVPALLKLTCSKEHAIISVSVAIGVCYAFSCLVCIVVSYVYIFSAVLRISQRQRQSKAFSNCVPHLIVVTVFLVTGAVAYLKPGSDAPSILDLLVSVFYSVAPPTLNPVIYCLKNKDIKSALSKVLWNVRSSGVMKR
Summed up:
as §1

Assay [7] relates to T7, O2A25.
T7 sequence (whole entry): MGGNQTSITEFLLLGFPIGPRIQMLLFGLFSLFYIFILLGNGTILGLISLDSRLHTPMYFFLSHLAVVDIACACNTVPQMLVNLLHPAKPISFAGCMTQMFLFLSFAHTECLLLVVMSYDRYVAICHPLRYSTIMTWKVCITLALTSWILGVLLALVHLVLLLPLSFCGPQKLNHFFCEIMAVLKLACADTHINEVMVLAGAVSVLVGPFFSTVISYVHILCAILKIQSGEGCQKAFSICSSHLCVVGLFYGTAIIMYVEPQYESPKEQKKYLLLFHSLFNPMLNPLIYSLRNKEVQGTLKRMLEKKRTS
The method in brief: as §1

Assay [8] concerns T8, O2AE1.
T8 sequence (whole entry): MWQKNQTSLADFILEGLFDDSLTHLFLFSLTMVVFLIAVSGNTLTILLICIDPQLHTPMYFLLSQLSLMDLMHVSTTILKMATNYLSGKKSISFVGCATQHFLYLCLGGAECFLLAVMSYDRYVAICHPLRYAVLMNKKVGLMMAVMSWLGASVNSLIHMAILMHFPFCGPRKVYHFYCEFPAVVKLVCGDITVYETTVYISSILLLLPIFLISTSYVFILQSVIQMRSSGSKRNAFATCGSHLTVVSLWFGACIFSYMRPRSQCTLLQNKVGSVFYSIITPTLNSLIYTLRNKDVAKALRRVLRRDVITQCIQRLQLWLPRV
Summed up:
as §1

In assay [9] the test system is T9, O2AJ1.
T9 sequence (whole entry): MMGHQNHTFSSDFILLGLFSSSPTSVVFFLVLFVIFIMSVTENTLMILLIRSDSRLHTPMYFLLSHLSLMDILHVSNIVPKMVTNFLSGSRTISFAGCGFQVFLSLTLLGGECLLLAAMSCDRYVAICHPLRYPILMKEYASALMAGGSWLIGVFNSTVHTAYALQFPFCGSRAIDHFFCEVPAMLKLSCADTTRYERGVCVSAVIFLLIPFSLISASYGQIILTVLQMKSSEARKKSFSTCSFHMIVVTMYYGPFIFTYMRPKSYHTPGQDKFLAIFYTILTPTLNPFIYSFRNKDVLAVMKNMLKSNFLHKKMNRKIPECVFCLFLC
Summed up:
as §1

The test system of assay [10] is T10, O2AK2 S99N.
T10 sequence (whole entry): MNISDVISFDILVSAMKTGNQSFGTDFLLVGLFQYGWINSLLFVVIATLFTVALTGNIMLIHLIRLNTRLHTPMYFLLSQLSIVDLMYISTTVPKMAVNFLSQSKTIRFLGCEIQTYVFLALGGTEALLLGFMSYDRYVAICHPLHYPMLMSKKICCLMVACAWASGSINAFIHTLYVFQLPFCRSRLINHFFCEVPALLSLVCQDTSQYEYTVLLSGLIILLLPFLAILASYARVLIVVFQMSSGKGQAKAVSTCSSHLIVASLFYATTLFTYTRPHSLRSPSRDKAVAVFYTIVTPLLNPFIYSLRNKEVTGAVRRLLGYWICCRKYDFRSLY
The method in brief:
as §1

The subject of assay [11] is T11, O2T11.
T11 sequence (whole entry): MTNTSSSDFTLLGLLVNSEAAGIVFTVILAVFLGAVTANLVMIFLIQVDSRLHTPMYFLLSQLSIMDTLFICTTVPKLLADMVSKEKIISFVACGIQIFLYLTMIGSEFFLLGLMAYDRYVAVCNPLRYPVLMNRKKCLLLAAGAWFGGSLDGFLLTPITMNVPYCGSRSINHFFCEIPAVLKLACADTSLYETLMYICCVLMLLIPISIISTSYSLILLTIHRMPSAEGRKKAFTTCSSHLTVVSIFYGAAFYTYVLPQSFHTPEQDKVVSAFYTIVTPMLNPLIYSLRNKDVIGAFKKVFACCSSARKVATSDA
Summed up: as §1

Assay [12] deals with T12, O2T27 L36V V134D.
T12 sequence (whole entry): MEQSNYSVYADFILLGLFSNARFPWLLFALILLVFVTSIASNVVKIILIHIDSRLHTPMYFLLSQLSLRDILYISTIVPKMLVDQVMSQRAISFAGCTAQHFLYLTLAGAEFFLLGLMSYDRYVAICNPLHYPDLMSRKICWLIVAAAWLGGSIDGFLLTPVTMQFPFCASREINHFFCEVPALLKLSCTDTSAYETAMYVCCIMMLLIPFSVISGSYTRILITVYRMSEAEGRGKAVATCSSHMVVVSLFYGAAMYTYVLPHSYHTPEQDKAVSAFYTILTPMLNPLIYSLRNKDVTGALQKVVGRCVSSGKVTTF
The method in brief: as §1

In assay [13] the test system is T13, O2T29 Q24R.
T13 sequence (whole entry): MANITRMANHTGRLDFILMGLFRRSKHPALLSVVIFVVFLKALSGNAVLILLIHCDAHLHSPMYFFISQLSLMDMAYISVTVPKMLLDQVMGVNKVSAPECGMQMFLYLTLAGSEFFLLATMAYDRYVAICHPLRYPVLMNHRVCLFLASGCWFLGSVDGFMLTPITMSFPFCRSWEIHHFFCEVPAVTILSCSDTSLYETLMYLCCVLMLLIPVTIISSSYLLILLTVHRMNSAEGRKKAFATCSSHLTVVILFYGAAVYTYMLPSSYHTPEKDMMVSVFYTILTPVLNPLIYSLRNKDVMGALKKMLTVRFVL
Summed up: as §1

The subject of assay [14] is T14, O2T33 A169V.
T14 sequence (whole entry): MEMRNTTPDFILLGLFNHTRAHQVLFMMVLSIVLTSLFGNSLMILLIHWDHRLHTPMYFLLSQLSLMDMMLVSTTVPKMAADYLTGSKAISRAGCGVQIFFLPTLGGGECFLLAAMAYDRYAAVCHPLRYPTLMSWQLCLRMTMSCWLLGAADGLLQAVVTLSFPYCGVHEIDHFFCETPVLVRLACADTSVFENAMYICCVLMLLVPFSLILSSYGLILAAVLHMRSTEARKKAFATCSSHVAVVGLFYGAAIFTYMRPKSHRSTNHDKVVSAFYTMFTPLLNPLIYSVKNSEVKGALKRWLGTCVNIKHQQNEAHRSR
Summed up: as §1

Assay [15] deals with T15, O2T33 G297E I309L.
T15 sequence (whole entry): T14 sequence (whole entry) with V169A, G297E, I309L
Summed up:
as §1

Assay [16] deals with T16, O2T34 Q6P R267P.
T16 sequence (whole entry): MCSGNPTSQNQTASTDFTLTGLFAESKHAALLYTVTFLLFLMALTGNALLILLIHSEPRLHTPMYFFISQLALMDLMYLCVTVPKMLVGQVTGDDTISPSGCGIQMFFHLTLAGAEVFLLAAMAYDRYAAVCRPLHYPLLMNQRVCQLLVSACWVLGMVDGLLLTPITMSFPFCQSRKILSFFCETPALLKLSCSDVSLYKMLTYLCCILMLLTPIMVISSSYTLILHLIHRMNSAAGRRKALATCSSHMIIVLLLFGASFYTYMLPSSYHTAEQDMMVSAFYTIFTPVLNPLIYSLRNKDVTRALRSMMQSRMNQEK
Summed up:
as §1

Assay [17] deals with T17, O2T34 R267P.
T17 sequence (whole entry): T16 sequence (whole entry) with P6Q
Summed up: as §1

Assay [18] deals with T18, O4A47.
T18 sequence (whole entry): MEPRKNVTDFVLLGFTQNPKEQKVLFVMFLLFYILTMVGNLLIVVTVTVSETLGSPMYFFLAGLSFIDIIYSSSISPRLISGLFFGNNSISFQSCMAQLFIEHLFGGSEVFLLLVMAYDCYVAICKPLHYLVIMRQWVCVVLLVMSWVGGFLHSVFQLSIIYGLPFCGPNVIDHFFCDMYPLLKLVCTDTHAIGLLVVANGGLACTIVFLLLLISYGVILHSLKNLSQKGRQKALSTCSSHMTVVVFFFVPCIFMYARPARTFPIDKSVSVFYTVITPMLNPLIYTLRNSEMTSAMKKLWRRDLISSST
Summed up: as §1

The subject of assay [19] is O4C46 S240F C252Y K288R. Summed up: as §1
Assay [20] concerns T19, O4F15 A272T.
T19 sequence (whole entry): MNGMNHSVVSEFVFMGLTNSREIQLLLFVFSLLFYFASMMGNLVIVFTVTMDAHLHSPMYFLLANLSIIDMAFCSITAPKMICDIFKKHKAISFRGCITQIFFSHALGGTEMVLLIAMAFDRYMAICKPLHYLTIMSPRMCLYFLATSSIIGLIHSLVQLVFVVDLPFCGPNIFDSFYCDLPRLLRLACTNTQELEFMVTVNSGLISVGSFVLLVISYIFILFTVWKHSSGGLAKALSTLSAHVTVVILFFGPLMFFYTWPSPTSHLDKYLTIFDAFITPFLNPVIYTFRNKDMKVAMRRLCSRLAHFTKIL
Summed up:
as §1

Where a chain is given by its changes, count along the chain named.
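Also: active if original authors judged signal statistically different from baseline.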

`CC1CC=CCCCCCCCCCC(=O)C1` (stereo unspecified): the “odorant receptor agonist call” value in [1] was “active”.

As to `O=C1CCCC=CCCCCCCCCCC1`, the “odorant receptor agonist call” value in assay [1] is “active”.

As to `CCC1OC(C)=C(O)C1=O` (stereo unspecified), the “odorant receptor agonist call” value in assay [2], in assay [3], in assay [4], in assay [5], in assay [6] and in [7] was “inactive” each time. Besides, the “odorant receptor agonist call” value in assay [8], in [9], in assay [10], in assay [11], in assay [12] and in assay [13] was “inactive” throughout. For the same compound, the “odorant receptor agonist call” value in assay [14], in [15], in assay [16], in assay [17], in [18] and in assay [19] was “inactive” throughout. In assay [20], the “odorant receptor agonist call” value is “inactive”.
